The values that follow come from article PMC5846678 (Bioorganic & medicinal chemistry letters, 2017).

For data set [1] the following is noted: pharmacokinetic analysis, DIPG mice models; cited from earlier work.
The subject of data set [2] is IGF1R/IR. As to the kind of experiment: biodistribution in rats 120 min post injection. The class given is in vivo, Sprague-Dawley rats.
Data set [3] concerns IGF1R/IR. As to the kind of experiment: microPET imaging in rats. It is filed as in vivo, Sprague-Dawley rats. The following applies: time frames 1-10 min and 81-90 min, tail vein injection. An outline of the steps: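 Anaesthetised male Sprague-Dawley rats (N = 2) were imaged on an Inveon microPET after tail-vein injection of 0.2 ± 0.05 mCi 18F-labelled test compound in 5% ethanol/normal saline, with acquisition starting at injection. A 68Ge transmission scan provided attenuation correction. List-mode data were collected for 90 min, Fourier-rebinned, reconstructed by filtered back-projection and expressed as nCi/cc. Coronal images were summed 0–10 and 81–90 min. ROI time-activity curves covered heart, muscles and brain.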

Data set [4] has as its system IGF1R/IR. Briefly: microPET imaging in mice. The class given is in vivo, C57BL/6 mice. An outline of the steps: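 Male C57BL/6 mice (N = 2) under anaesthesia on an Inveon microPET. The 18F-labelled test compound was formulated in 5% ethanol/normal saline and sterile-filtered. 0.2 ± 0.05 mCi was given via tail vein at the start of acquisition. A 68Ge transmission scan was used for attenuation correction. List-mode data were collected for 60 min, Fourier-rebinned, reconstructed by filtered back-projection and expressed as nCi/cc. Images were summed 0–10 and 0–60 min. ROI time-activity curves were drawn for brain, heart, muscle and thalamus.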

The subject of a further data set is IGF1R. As to conditions: autoradiography; cited from earlier work.

Take `C[C@@]1(C(=O)Nc2ccc(F)nc2)CCCN1c1nc(Nc2cc(C3CC3)n[nH]2)c2cccn2n1` [BMS-754807]: in data set [1], the “concentration in tumor tissue” value is on record as “low concentration”.

As to `C[C@@]1(C(=O)Nc2ccc([18F])nc2)CCCN1c1nc(Nc2cc(C3CC3)[nH]n2)c2cccn2n1` [[^18F]BMS-754807], in the data set on IGF1R/IR [2], the binding in lung result was “negligible binding”, the binding in spleen entry is recorded as “negligible binding”, the binding in stomach entry is listed as “low binding” and the “bone uptake ([18F]defluorination)” value is given as “no bone uptake”. Also, in the data set with IGF1R/IR [2], the radioactivity in brain entry was “low levels of radioactivity”, the uptake in heart result was “significant uptake”, the “uptake in large intestine” value is listed as “moderate uptake” and the uptake in liver result is “moderate uptake”. In the data set with IGF1R/IR [2], the uptake in pancreas entry is given as “significant uptake” and the “uptake in small intestine” value is listed as “unusually higher uptake”. Further, the “radioligand accumulation in brain” value in the data set with IGF1R/IR [3] is recorded as “negligible”. Besides, in the data set on IGF1R/IR [4] (microPET), the “brain activity of the radiotracer” value is on record as “no noticeable brain activity”, the uptake in heart result is “High uptake” and the uptake in muscles result is given as “High uptake”. The “time of peak brain level of activity post-injection” value with IGF1R/IR [4] (microPET time activity curves) is “less than 1 min”. In addition, the “binding in grade IV glioblastoma (GBM) in comparison to control brain tissues” value in the data set on IGF1R is on record as 5.25 times.
